KCNQ1 pot: potentiates or activates the human KCNQ1 potassium channel. AID 2648. hit rate 0.35% among 310,000. CHO-K1 KCNQ1, thallium flux FluxOR fluorescence; hits give high values. B-score at 10 µM;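 active = fluorescence ratio B-score, a plate-corrected score, at least three library SD, with initial intensity B-score within 5 SD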
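Material: CHO-K1 cells stably expressing KCNQ1. Medium: assay buffer for compound exposure, DMSO matched across wells. Reagent: K+/Tl+ depolarizing stimulus. Compound dosing: single-concentration screen. Times: 37 °C overnight plating, 90-min dark dye load, 20-min compound pretreatment. Technique: FluxOR Tl+ flux fluorescence.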
hERG rescue: shields human hERG channel from block by proarrhythmic agents; CHO-hERG, FluxOR thallium flux, dofetilide IC70 present; AID 1511; activation (rescue from dofetilide block), less the hit threshold, % at 10 µM; Q12809; hit rate 0.51% among 310,000;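 active = activation above the mean of controls blocked by dofetilide plus 5 SD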;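 also: thallium influx through hERG after potassium depolarization seen as dye fluorescence rise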
Target sequence (Q12809 whole entry, looked up): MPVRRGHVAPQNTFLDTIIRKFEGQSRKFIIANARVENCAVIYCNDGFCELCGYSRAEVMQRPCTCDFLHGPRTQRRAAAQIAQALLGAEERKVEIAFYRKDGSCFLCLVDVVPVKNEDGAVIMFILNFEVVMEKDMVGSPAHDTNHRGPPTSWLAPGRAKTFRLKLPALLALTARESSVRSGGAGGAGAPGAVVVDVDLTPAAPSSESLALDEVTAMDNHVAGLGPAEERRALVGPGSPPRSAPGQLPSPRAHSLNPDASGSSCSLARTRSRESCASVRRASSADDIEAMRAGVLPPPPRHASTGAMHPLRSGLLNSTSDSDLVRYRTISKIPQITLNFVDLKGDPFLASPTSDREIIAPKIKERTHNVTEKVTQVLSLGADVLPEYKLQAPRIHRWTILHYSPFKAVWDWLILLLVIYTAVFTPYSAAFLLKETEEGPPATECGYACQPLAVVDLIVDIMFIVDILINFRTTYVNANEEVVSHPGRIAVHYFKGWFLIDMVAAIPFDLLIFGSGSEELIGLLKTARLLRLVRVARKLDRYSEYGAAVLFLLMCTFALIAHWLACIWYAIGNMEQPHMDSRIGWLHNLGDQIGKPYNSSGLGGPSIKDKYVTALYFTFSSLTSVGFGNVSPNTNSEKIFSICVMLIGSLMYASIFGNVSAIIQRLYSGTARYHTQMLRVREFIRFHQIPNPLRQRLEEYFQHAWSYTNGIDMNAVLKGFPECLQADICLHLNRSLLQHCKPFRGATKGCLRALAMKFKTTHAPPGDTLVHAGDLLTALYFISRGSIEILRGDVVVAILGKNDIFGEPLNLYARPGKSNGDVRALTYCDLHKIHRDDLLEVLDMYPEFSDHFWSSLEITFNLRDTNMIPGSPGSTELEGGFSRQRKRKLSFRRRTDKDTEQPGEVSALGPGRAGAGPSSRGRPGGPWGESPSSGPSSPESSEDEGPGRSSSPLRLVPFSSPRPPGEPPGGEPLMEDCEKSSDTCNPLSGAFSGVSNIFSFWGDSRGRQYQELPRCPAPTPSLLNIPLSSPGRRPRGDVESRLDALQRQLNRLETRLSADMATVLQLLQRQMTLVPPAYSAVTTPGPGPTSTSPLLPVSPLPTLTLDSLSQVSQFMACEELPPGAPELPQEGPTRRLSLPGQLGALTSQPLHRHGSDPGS
KCNQ1 block: human KCNQ1 channel inhibition | B-score at 10 µM | CHO-K1 KCNQ1, FluxOR thallium flux fluorescence; hits give high values | hit rate 1.3% among 310,000 | P51787;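 active = compounds whose thallium flux B-score, printed positive for inhibition, exceeds three library SD while starting fluorescence stays within three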;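 also: channel opened by potassium depolarization with thallium stimulus after 20 min compound exposure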
KCNK9 block: human KCNK9 channel inhibition; HEK293 KCNK9, FluxOR thallium flux fluorescence; hits give low values; B-score at 10 µM; hit rate 1.2% among 310,000;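 active = ratio B-score over 3 SD below the library mean, with starting fluorescence within 5 SD of its mean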;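 also: negative B-score means less thallium flux so channel inhibition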
KCNK3 block: human KCNK3 channel inhibition, primary screen; O14649; CHO-KCNK3 thallium flux, FluxOR fluorescence; hits give low values; B-score at 10 µM; hit rate 0.84% among 340,000;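 active = B-score under library mean minus 4 SD, starting fluorescence ratio at most library mean plus 5 SD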;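 also: more negative B-score means stronger inhibition of thallium flux through KCNK3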
Kir21 block: blocks the mouse Kir2.1 inward-rectifier potassium channel | B-score at 10 µM | HEK293-Kir2.1, FluxOR thallium flux fluorescence; hits give low values | P35561 | hit rate 0.85% among 310,000;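 active = fluorescence ratio B-score at or below minus 3 SD of library scores, with starting-brightness B-score within 2 SD, cut at about -4.2 in these data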;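 also: channel flux triggered by added potassium and thallium sulfate stimulus; B-score of peak minus minimum fluorescence over baseline after thallium stimulus; more negative B-score means stronger Kir2.1 block with less thallium influx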
Numbers without * were called inactive; i = inactive; . = not tested or not shown. An excerpt weighted towards active compounds, which were near 3.7% of everything screened.

SMILES	KCNQ1 pot	hERG rescue	KCNQ1 block	KCNK9 block	KCNK3 block	Kir21 block
Cc1ccc2nc(C)c3c(c2c1)N(c1ccc(F)cc1)CC3	i	-14	i	i	i	-5.3*
O=C(Cc1cccs1)Nc1ccc(F)cc1	i	-2	i	i	i	0.05
Cc1ccccc1NC(=O)CN1C(=O)c2ccccc2C1=O	i	-6	i	i	i	-1.1
Cc1cc(/C=C(/C#N)c2nc3ccccc3[nH]2)c(C)n1-c1cccc([N+](=O)[O-])c1	i	-6	8*	i	i	0.88
Fc1ccccc1C1CC(c2ccco2)=Nc2ccccc2S1 (stereo not drawn)	i	-12	i	-6.9*	i	-0.49
C=CCc1cc(OC)ccc1OCCN1CC(C)OC(C)C1 (stereo not drawn)	i	-4	i	i	i	1.3
CC(=O)OCCNc1cc(N2CCN(C)CC2)c2noc3c2c1C(=O)c1ccccc1-3	.	.	.	.	i	.
Cc1ccc(Cn2c(=N)n(CC(=O)c3ccccc3)c3ccccc32)cc1	i	-30	i	i	i	-8.9*
CCCOc1cccc(-c2cc(C(=O)N/N=C/c3cccnc3)c3ccccc3n2)c1	i	-30	9*	i	i	0.09
COc1ccc(Cl)cc1S(=O)(=O)N1CCN=C1Cc1ccccc1	i	-10	i	i	i	-5.1*
CC(C)(C)c1ccccc1OCCOCCNCc1ccccc1	i	-7	i	i	i	-9.3*
CCOc1cc(CNCc2ccncc2)cc(Br)c1OCc1ccc(F)cc1	i	-23	i	i	i	-13*
COc1cc(/C=N/NC(=O)Cn2nc([N+](=O)[O-])cc2C)cc(Br)c1OCc1ccccc1	i	-7	i	i	-9.9*	-2.3
O=C(NCc1ccc(-c2nc3ccccc3s2)cc1)c1ccco1	i	-7	i	i	i	0.5
Cc1ccc(C(=O)N(CCc2ccccc2)Cc2ccccc2)cc1S(=O)(=O)N1CCOCC1	.	.	.	.	i	.
CCCCCn1nc(C(=O)N2CCc3ccccc32)c2ccccc2c1=O	.	.	.	.	-10*	.
O=C(CSc1ccc(-c2ccccc2)nn1)N1CCCCC1	i	40*	i	i	i	-0.13
COCCCNCCCCOc1ccc(Br)cc1Cl	i	-13	i	i	i	-6.8*
CNc1nc(C)cc(C)c1S(=O)(=O)c1ccc(C)cc1	i	-11	i	i	i	-5.8*
CCn1c(/C=C/N(C)c2ccccc2)[n+](CC)c2ccc(Cl)cc21	i	-22	13*	i	i	-1.7
Cc1ccc(S(=O)(=O)N(C)c2ccc(OCC(=O)Nc3nc(-c4ccccc4)cs3)cc2)cc1	i	-12	i	-7.2*	i	0.16
CCCC[C@@H]1C[C@H]1[C@@H](NC(=O)c1cccs1)c1ccc(C(F)(F)F)cc1	i	-15	i	-7.3*	.	0.58
COc1ccc2c(c1OC)C(=O)N(c1cccc(NC(C)=O)c1)C2	i	-3	i	i	i	0.65
COc1ccc(NC(C)=O)cc1S(=O)(=O)N1CCn2cccc2C1C (stereo not drawn)	.	.	.	.	i	.
CCC(C)C(N)C(=O)N1CCCC1C(=O)NC(C(=O)O)C(C)CC (stereo not drawn)	.	.	.	.	i	.
SMILES	KCNQ1 pot	hERG rescue	KCNQ1 block	KCNK9 block	KCNK3 block	Kir21 block
COc1ccc(C(=O)CCS(=O)(=O)c2ccc(C)cc2)cc1OC	8*	-7	i	i	i	-2.2
COC(=O)c1ccc(NC(=S)NC2CCCCC2)cc1	i	-21	i	i	i	-0.08
O=C(O)CCC(=O)Nc1nc2nccc(-c3ccccc3)n2n1	i	-7	i	i	i	0.26
COc1ccc(N2CCN(C(=O)c3ccc(F)cc3)CC2)c([N+](=O)[O-])c1	i	-9	i	i	i	-0.05
COc1ccc(CNCCC(c2ccc(OC(C)C)cc2)c2ccccc2OC)cc1OC (stereo not drawn)	i	-16	i	i	i	-3.3
COc1ccc(Cl)cc1NC(=S)NCCC(c1ccccc1)c1ccccc1	i	-11	i	-8.1*	i	-3.5
COc1ccccc1C(C)NC(=O)c1ccccc1SCC(=O)N1CCCC1 (stereo not drawn)	i	-16	i	i	i	-0.1
COc1ccc(Cl)cc1S(=O)(=O)N1CCN=C1C	i	-6	i	i	i	-0.56
CC(C)(C)S(=O)(=O)N1C[C@@H]2CC/C=C\C/C(c3ccccc3)=C\2[C@H]1CCO	.	.	.	.	i	.
Cc1cc(C)n(-c2ccc(C(=O)NCc3ccc(F)cc3)cc2)n1	i	-12	i	i	i	-9.9*
CCOC(=O)CCS(=O)(=O)c1nc(-c2ccccc2)cc(C(F)(F)F)n1	i	-15	i	i	i	-3
COC(=O)C[C@H]1c2cc(C(F)(F)F)ccc2S(=O)(=O)N1Cc1ccccc1	i	-11	i	i	i	-0.5
O=C(NC(=S)NCCC1=CCCCC1)c1cccnc1	i	-10	i	i	i	0.88
COC(=O)C(Cc1ccccc1)NC(=O)CNC(=O)c1ccc(Br)cc1 (stereo not drawn)	i	-5	i	-7.1*	i	-0.22
OCCNc1nc(-c2ccccc2)c2cc(Cl)ccc2n1	i	-5	i	i	i	1.4
N#Cc1nc(-c2cccc3ccccc23)oc1NCCN1CCCCC1	i	-22	i	i	i	-4.9*
CCCCCCN1C=C/C(=C\C=C(C#N)C#N)c2ccccc21	i	-12	i	-7.2*	i	-1.8
Cc1ccc(C(C)(O)CS(=O)(=O)Cc2ccccc2)cc1 (stereo not drawn)	i	-2	i	i	i	0.14
OC(CN1CCN(c2ccccc2)CC1)Cn1c2ccccc2c2ccccc21 (stereo not drawn)	i	-6	i	i	i	-0.05
CN(C(=O)CSc1ncnc2scc(-c3ccccc3)c12)C1CCS(=O)(=O)C1 (stereo not drawn)	i	-9	i	i	i	-0.44
Cc1ccc(-n2ncc3c(=O)n(CC(=O)N4CCN(c5ccccc5F)CC4)cnc32)cc1C	7*	0	i	i	i	2.5
CC(C)CS(=O)(=O)C1=NSC2=NC(=O)/C(=C\c3ccc(OC(=O)c4ccco4)cc3)C(=N)N21	i	-8	i	i	i	-4.4*
COc1ccc(S(=O)(=O)Nc2c(C)ccc3nsnc23)cc1OC	i	-3	i	i	i	-5.1*

Bioassay records deposited in PubChem BioAssay by Johns Hopkins Ion Channel Center.
